Source: ChEMBL document CHEMBL1158731, “Anti-babesial and anti-plasmodial compounds from Phyllanthus niruri” (J Nat Prod, 2005)
Values after ≈ are worked out from the molar mass of the structure shown.

Assays:
Babesia gibsoni = experiment: Antibabesial activity against Babesia gibsoni in dog erythrocytes after 72 hrs; type: functional, organism-based
Plasmodium falciparum = experiment: Antiplasmodial activity against chloroquine-susceptible Plasmodium falciparum FCR3 in human erythrocytes after 24 hrs; type: functional, organism-based; details: FCR3, 24 h
Outline: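 P. falciparum FCR-3 kept in culture and synchronized with 5% D-sorbitol, then washed in RPMI 1640. Infected RBCs resuspended at 0.25-0.50% parasitemia in RPMI 1640 with 10% human serum, 25 mM Hepes, gentamicin and Na2CO3, then incubated with test solution at 37 °C under 5% CO2. Stopped once controls reached 20% schizonts. Schizonts counted on Giemsa smears; IC50 read from the inhibition-versus-concentration graph.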

[1] = Cytotoxicity against dog RBC; type: cell-based, Canis lupus familiaris; details: erythrocyte
[2] = Cytotoxicity against human RBC; type: cell-based; details: erythrocyte

| Compound | IC50 (Babesia gibsoni) [mg/L] | IC50 (Plasmodium falciparum) [mg/L] | Activity [1] | Activity [2] |
| --- | --- | --- | --- | --- |
| O=C(O[C@H]1O[C@H](COC(=O)c2cc(O)c(O)c3oc(=O)c4cc(O)c(O)c(O)c4c23)[C@@H](O)[C@H](O)[C@H]1O)c1cc(O)c(O)c(O)c1 | 4.7 (≈ 7.41 µM) | 1.4 (≈ 2.21 µM) | Non-toxic | Non-toxic |
| O=c1c(O[C@@H]2O[C@H](CO)[C@@H](O)[C@H](O)[C@H]2O[C@@H]2OC[C@@H](O)[C@H](O)[C@H]2O)c(-c2ccc(O)c(O)c2)oc2cc(O)cc(O)c12 | 35.2 (≈ 59 µM) | 11 (≈ 18.4 µM) | Non-toxic | Non-toxic |
| O=C(O[C@@H]1O[C@H](CO)[C@@H](O)[C@H](O)[C@H]1O)c1cc(O)c(O)c(O)c1 | 7.5 (≈ 22.6 µM) | 4.6 (≈ 13.8 µM) | Non-toxic | Non-toxic |
| CC[C@H](CC[C@@H](C)[C@H]1CC[C@H]2[C@@H]3CC=C4C[C@@H](O)CC[C@]4(C)[C@H]3CC[C@]12C)C(C)C [BETA-SITOSTEROL] | 61.6 (≈ 149 µM) | 32 (≈ 77.2 µM) | Non-toxic | Non-toxic |
| CC(=O)NCC(=O)O.N=C(N)c1ccc(/N=N/Nc2ccc(C(=N)N)cc2)cc1 [DIMINAZEN ACETURATE] | 0.6 | – | – | – |
| O=C(O)c1cc(O)c(O)c(O)c1 [GALLIC ACID] | 13.4 (≈ 78.8 µM) | 14.8 (≈ 87 µM) | Non-toxic | Non-toxic |
